Experimental data: ChEMBL document CHEMBL3352392, “Identification of novel thiadiazoloacrylamide analogues as inhibitors of dengue-2 virus NS2B/NS3 protease” (Bioorg Med Chem, 2014)
Activity calls are given as the source filed them. No cut-off for these calls is given here.

Key:
[1] = target: Genome polyprotein (dengue virus type 2) (UniProt P12823); test: Inhibition of Dengue virus 2 NS2B/NS3 protease using Bz-Nle-Lys-Arg-Arg-AMC as substrate preincubated at 20 uM for 30 mins before substrate addition by fluorescence assay
In short: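 E. coli BL21-expressed DENV2 NS2B-NS3pro, 200 nM, with compound at 20 µM in 50 mM Tris-HCl pH 8.5, 10 mM NaCl, 20% glycerol, 1 mM CHAPS, 37 °C for 30 min. Bz-Nle-Lys-Arg-Arg-AMC added to start. Fluorescence read every 10 s for 5 min (ex 380/em 460 nm). Inhibition rate from maximum reaction rate with versus without compound. Aprotinin 1 µM as positive control.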

[2] = target: T1, Genome polyprotein (dengue virus type 2, UniProt P12823); test: Inhibition of Dengue virus 2 NS2B/NS3 protease using Bz-Nle-Lys-Arg-Arg-AMC as substrate preincubated for 30 mins before substrate addition by fluorescence assay
In short: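 Purified DENV2 NS2B-NS3pro (200 nM; E. coli BL21) mixed with compound at eleven levels, 0.1 nM–200 µM, in pH 8.5 Tris-HCl buffer with 10 mM NaCl, 20% glycerol, 1 mM CHAPS. Preincubated 30 min at 37 °C, then Bz-Nle-Lys-Arg-Arg-AMC added. AMC fluorescence (380/460 nm) followed every 10 s over 5 min. IC50 from the concentration series.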

[3] = target: T1, Genome polyprotein; test: (§1) Binding affinity to Dengue virus 2 NS2B/NS3 protease by SPR assay
In short: (§2)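 DENV2 NS2B/NS3pro purified from E. coli BL21 and amine-coupled onto a CM5 chip in 10 mM sodium acetate, pH 3.95. Compounds serially diluted in HBS (0.01 M HEPES, 0.15 M NaCl, 3 mM EDTA, 0.005% P20, pH 7.4). Biacore 3000 SPR gave the equilibrium KD.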

[4] = target: Genome polyprotein (dengue virus type 2) (UniProt P12823); test: as §1; in short: as §2

Row | Compound | inhibition [1] | IC50 [2] | Kd [3] | Activity [4]
1 | N#C/C(=C\c1cn(Cc2ccccc2F)c2ccccc12)C(=O)Nc1nnc(SCc2ccccc2)s1 | 88.9% | 3.58 µM | – | –
2 | N#C/C(=C\c1cn(Cc2ccccc2C#N)c2ccccc12)C(=O)Nc1nnc(SCc2ccccc2)s1 | 85.8% | 2.86 µM | – | –
3 | Cc1ccccc1CSc1nnc(NC(=O)/C(C#N)=C/c2cn(Cc3ccccc3)c3ccccc23)s1 | 69.4% | – | – | –
4 | N=C1/C(=C/c2cn(Cc3ccccc3)c3ccccc23)C(=O)N=C2SC(SCc3ccccc3)=NN12 | 72% | 6.09 µM | – | –
5 | O=C(/C=C/c1cn(Cc2ccccc2)c2ccccc12)Nc1nnc(C(F)(F)F)s1 | – | – | – | inactive
6 | N#C/C(=C\c1cn(Cc2ccccc2)c2ccccc12)C(=O)Nc1nnc(C(F)(F)F)s1 | 76% | 10.1 µM | 9.27 µM | –
7 | N#C/C(=C\c1cn(Cc2ccccc2)c2ccccc12)C(=O)Nc1nnc(SCc2cccc3ccccc23)s1 | 50% | – | – | –
8 | N#C/C(=C\c1cn(Cc2ccccc2)c2ccccc12)C(=O)Nc1nnc(SCc2ccccc2Cl)s1 | 63.5% | – | – | –

The remaining lines, values ahead:

Row | inhibition [1] | IC50 [2] | Kd [3] | Activity [4] | Compound
9 | 65.8% | – | – | – | N#C/C(=C\c1cn(Cc2ccccc2)c2ccccc12)C(=O)Nc1nnc(SCc2ccc(Br)cc2)s1
10 | 83.4% | 3.72 µM | – | – | N#C/C(=C\c1cn(Cc2ccccc2)c2ccccc12)C(=O)Nc1nnc(SCc2ccc(F)cc2)s1
11 | 54.1% | – | – | – | N#C/C(=C\c1cn(Cc2ccc(C(F)(F)F)cc2C(F)(F)F)c2ccccc12)C(=O)Nc1nnc(SCc2ccccc2)s1
12 | 79% | 4.44 µM | 3.59 µM | – | N#C/C(=C\c1cn(Cc2ccccc2)c2ccccc12)C(=O)Nc1nnc(SCc2ccccc2)s1
13 | 86.5% | 2.24 µM | 2.07 µM | – | N#C/C(=C\c1cn(Cc2ccc(F)cc2)c2ccccc12)C(=O)Nc1nnc(SCc2ccccc2)s1
14 | 45.9% | – | – | – | N#C/C(=C\c1cn(Cc2ccc(C(F)(F)F)cc2)c2ccccc12)C(=O)Nc1nnc(SCc2ccccc2)s1
15 | 76.3% | 3.44 µM | – | – | COc1ccc(CSc2nnc(NC(=O)/C(C#N)=C/c3cn(Cc4ccccc4)c4ccccc34)s2)cc1
16 | 63.4% | – | – | – | N#C/C(=C\c1cn(Cc2ccccc2)c2ccccc12)C(=O)Nc1nnc(SCc2ccc(Cl)cc2)s1
